# High-throughput results: PubChem, Sanford-Burnham Center for Chemical Genomics
# SENP8 block-1 = inhibitors of human SENP8 protease | Q96LD8 | purified SENP8, Z-RLRGG-aminoluciferin cleavage, luminescence | inhibition, % at 10 µM | 330,000 compounds, 1.2% hits | AID 2540; in the data active = inhibition above about 50%
# Target sequence (Q96LD8 whole entry, looked up): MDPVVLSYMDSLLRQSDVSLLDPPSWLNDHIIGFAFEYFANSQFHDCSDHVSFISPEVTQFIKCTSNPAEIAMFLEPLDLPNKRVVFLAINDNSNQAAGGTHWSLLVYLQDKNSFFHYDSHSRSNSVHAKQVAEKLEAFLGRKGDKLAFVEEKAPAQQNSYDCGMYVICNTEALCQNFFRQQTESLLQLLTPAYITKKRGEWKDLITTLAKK
# Apaf-1 inh = blocks human Apaf-1 apoptosome activity | O14727 | reconstituted apoptosome caspase-3 activity, DEVD-Rh110 fluorescence | inhibition, % at 20 µM | 330,000 compounds, 0.71% hits | AID 489030; active = inhibition of at least 40% at 20 µM;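 also: plate controls were DMSO wells for no effect and DEVD-CHO caspase inhibitor wells for full effect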
#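 System – cell-free apoptosome with Apaf-1, procaspase-3 and caspase-9 · Buffer or medium – pH 7.5 Hepes buffer with CHAPS, BSA, DTT · Also added – cytochrome c with DEVD-Rh110 · Times – 30 min compound preincubation, 50 min activation, room temperature · Technique – Rh110 fluorescence intensity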
# SENP7 inh = SENP7 protease inhibition; 330,000 compounds, 1.5% hits; recombinant SENP7, Z-RLRGG-aminoluciferin luminescence, 40 min; inhibition, % at 5 µM; Q9BQF6; AID 434973;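 active = inhibition above about 50% at the single test dose, limit read from the data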;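 also: plate controls were DMSO with enzyme for no effect and no enzyme buffer wells for full effect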
# SENP8 block-2 = blocks human SENP8 cleavage of Nedd8 substrate. Q96LD8. recombinant SENP8, Nedd8 substrate fluorescence. inhibition, % at 20 µM. 360,000 compounds, 0.64% hits; in the data active = inhibition mostly above about 40%, no sharp cut-off; inactive = mostly below about 27%
# SENP1 FRET inh = inhibitors of human SENP1 SUMO protease catalytic domain. Q9P0U3. recombinant SENP1 catalytic domain, CyPet-SUMO1-YPet FRET cleavage. inhibition, % at 10 µM. 360,000 compounds, 0.21% hits. AID 624204;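 active = inhibition at least 30% at 10 µM, raw YFP signal under a set limit, fluorescence ratio 0.5 to 1.5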;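 also: 0% = enzyme with DMSO and 100% = no enzyme wells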
#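 material = recombinant human SENP1 catalytic domain, His6-tagged | quantity = 20 pM enzyme | reagent = 25 nM SUMO1 FRET substrate | compound dosing = 10 µM single point, 0.5% DMSO | timing = 50 min enzyme reaction, room temperature, light-protected | detection = FRET, CFP and YFP emission | control set = no-enzyme low, enzyme-DMSO high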
# SENP6 block = SENP6 protease inhibition; inhibition, % at 10 µM; Recombinant SENP6 catalytic domain, aminoluciferin luminescence; 330,000 compounds, 1.8% hits; Q9GZR1;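 active = inhibition above about 50% at the single tested dose, limit read from the data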;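 also: plate controls were DMSO wells with enzyme for no effect and DMSO wells lacking enzyme for full effect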
# Target sequence (Q9GZR1 628-1112 limits assumed): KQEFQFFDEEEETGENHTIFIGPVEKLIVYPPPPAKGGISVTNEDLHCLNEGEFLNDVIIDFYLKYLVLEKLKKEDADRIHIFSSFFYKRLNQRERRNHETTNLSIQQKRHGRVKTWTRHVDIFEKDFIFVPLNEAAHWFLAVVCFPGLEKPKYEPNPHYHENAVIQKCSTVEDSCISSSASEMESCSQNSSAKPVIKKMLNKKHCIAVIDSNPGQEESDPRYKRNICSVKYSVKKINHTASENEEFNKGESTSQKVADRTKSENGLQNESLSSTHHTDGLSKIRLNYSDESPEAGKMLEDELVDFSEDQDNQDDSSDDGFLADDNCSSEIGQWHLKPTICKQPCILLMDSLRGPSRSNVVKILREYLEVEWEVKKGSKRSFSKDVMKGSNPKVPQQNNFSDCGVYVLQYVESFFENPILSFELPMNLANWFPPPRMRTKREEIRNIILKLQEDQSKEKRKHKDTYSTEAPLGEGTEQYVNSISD
# SENP8 conf = confirmation of human SENP8 protease inhibitors; shares compounds with SENP7 inh; Recombinant SENP8, Z-RLRGG-aminoluciferin luminescence, 60 min; inhibition, % at 12.5 µM; 6,200 compounds, 40% hits; AID 488912;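 active = mean inhibition across replicates above about 50%, limit read from the data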
# SENP6 conf = human SENP6 inhibition, confirmed. shares compounds with SENP7 inh. recombinant SENP6, Z-RLRGG-aminoluciferin luminescence. inhibition, % at 12.5 µM. 6,200 compounds, 58% hits
# SENP7 conf = human SENP7 inhibition, confirmed. inhibition, % at 12.5 µM. 6,200 compounds, 69% hits. shares compounds with SENP7 inh. recombinant SENP7, Z-RLRGG-aminoluciferin luminescence, 40 min
# Casp3 select = caspase-3 inhibition (SENP selectivity assay). shares compounds with SENP7 inh. purified caspase-3, Z-DEVD-aminoluciferin luminescence, 60 min. inhibition, % at 12.5 µM. 6,200 compounds, 60% hits. AID 488918;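 active = mean inhibition above about 50%, limit read from the data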;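 also: plate controls were enzyme with DMSO for no effect and wells without caspase-3 for full effect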
# Luc interf = interferes with luciferase luminescence in SENP counter-screen; shares compounds with SENP7 inh; Pre-incubated SENP8/Z-RLRGG-aminoluciferin, luciferase luminescence interference; inhibition, % at 12.5 µM; 6,200 compounds, 39% hits;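 active = mean inhibition above about 50% when retested at one dose, limit read from the data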;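 also: plate controls were DMSO wells with completed reaction for no effect and substrate without enzyme for full effect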
# An asterisk follows results filed as active; x = no result given. The list is not random: actives were taken first. Their share in the collection is about 2.9%.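 The calls were made as follows, unless noted: active = mean inhibition above about 50% in the one-dose retest (limit read from the data); inactive = the rest.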
SMILES,SENP8 block-1,Apaf-1 inh,SENP7 inh,SENP8 block-2,SENP1 FRET inh,SENP6 block,SENP8 conf,SENP6 conf,SENP7 conf,Casp3 select,Luc interf
COc1ccc(S(=O)(=O)NC(=O)C2(C)CCN2C(=O)C2(c3ccccc3)CCCC2)cc1 (centres undefined),x,x,x,14.1,1.4,x,x,x,x,x,x
COc1ccc2[nH]c(-c3ccc(C)cc3)cc(=O)c2c1,76.7*,4.6,73.3*,-476.6,-0.3,81.1*,50.6*,81.2*,94.9*,92.1*,1.9
CCOC(=O)C1=C[C@@H](C(C)(C)C)N(S(=O)(=O)c2ccc(C)cc2)[C@H]1c1cccc2ccccc12,x,x,x,10.3,5.0,x,x,x,x,x,x
O=c1/c(=C/c2ccc(O)cc2)sc2n1CCCN=2,80.3*,0.3,63.5*,15.0,-41.0,85.9*,86.2*,84.4*,95.6*,88.4*,84.0*
CCC(CO)Oc1cc(NCc2ccccc2)c2ncn(C(C)C)c2c1 (centres undefined),-1.2,32.7,11.3,13.1,-30.4,-0.4,x,x,x,x,x
c1ccc(-c2csc(Nc3ccc4c(c3)OCCO4)n2)cc1,90.9*,-6.1,91.2*,-130.7,25.4,95.5*,94.6*,95.3*,100.7*,73.5*,84.2*
c1ccc(-c2noc(-c3ccccc3-c3ccccc3)n2)cc1,-5.6,10.7,3.5,15.2,-0.6,-6.8,x,x,x,x,x
CC(C)NC(=O)c1ccc2c3n(nc2c1)-c1ccccc1CO3,78.1*,3.7,77.6*,-112.1,-1.9,77.1*,88.1*,86.6*,97.6*,94.2*,81.1*
Cc1ccc(C(=O)O)c(C(=O)Nc2nc3ccccc3s2)c1,67.2*,-2.5,-1.7,15.9,2.4,69.2*,90.0*,90.8*,100.2*,95.0*,75.5*
CC(=O)/C(N=Nc1ccc2c(c1)OCO2)=C(\C)O,59.3*,-1.9,83.1*,8.4,9.1,84.2*,-10.0,36.6,77.6*,74.4*,28.4
Cc1c(NC(=O)c2cc(CC(C)C)on2)c(=O)n(-c2ccccc2)n1C,11.0,-3.6,54.6*,23.2,0.1,7.7,-13.1,-5.4,-10.2,2.7,-2.9
C[C@@H]1CN(Cc2nnnn2CC(=O)NCCCn2cccn2)C[C@H](C)O1,x,x,x,13.7,1.2,x,x,x,x,x,x
CC(=Nc1cccc(C)c1)c1sc2ccccc2c1O,43.6,15.2,38.1,-73.4,-21.8,62.9*,72.9*,73.7*,88.4*,47.6,31.9
CN(c1ccc(C(=O)N/N=C/c2cccc([N+](=O)[O-])c2)cc1)S(=O)(=O)c1ccccc1,-3.0,12.2,0.1,13.6,1.9,-7.6,x,x,x,x,x
COc1cccc(C(=O)Nc2nnc(-c3ccccc3)s2)c1OC,57.1*,12.5,55.4*,-214.4,-0.9,78.9*,45.6,39.2,64.5*,61.2*,46.2
C=C1/C=C(\C)C(C)(O)CC(O)CC(=O)C(O)C(O)C(C)CC(C)OC(=O)/C(C)=C/CC/C=C/C(OC)C(O)CC(C)C1 (centres undefined),5.1,12.3,-2.6,13.2,1.9,3.9,x,x,x,x,x
CN(C)c1ccc(/C=c2\sc3n(c2=O)CCCN=3)cc1,73.7*,7.6,67.9*,-14.2,-18.2,87.0*,86.6*,83.7*,95.3*,84.9*,75.7*
O=C(Cc1cccs1)Nc1nc2c(s1)CCCC2,-15.0,1.3,-2.5,-0.5,0.1,25.8,x,x,x,x,x
Cc1cccc(NC(=O)CCc2ccc(N3C(N)=NC(N)=NC3(C)C)cc2)c1,x,x,x,28.7,2.8,x,x,x,x,x,x
COc1ccc2[nH]c(-c3ccccc3)cc2c1,86.4*,13.5,89.6*,-307.0,3.8,91.9*,12.6,89.3*,99.3*,61.2*,27.1
CCOc1ccc2nc(NC(=O)CSc3ccc(Cl)cc3)sc2c1,-8.9,7.6,0.2,6.2,-0.7,-13.2,x,x,x,x,x
O=C(Nc1ncc(Cc2ccccc2)s1)c1cccs1,40.3,11.6,58.3*,-48.7,-2.4,53.0*,56.6*,56.9*,83.3*,37.3,52.9*
CCO[C@@H]1OC(C(=O)N2CCOCC2)=C[C@H](C(C)(C)C)[C@H]1CCCO,-11.5,3.4,7.1,9.3,3.1,-22.2,x,x,x,x,x
O=C(O)c1ccc(-c2noc(-c3ccc(F)cc3)n2)cc1,94.4*,-2.5,95.4*,13.5,3.6,98.1*,97.9*,98.3*,102.2*,98.0*,96.4*
Cc1ccc(C(OCC(C)(C)C[N+](C)(C)C)c2ccccc2)cc1 (centres undefined),2.6,1.7,4.3,9.7,-2.2,-18.2,x,x,x,x,x
SMILES,SENP8 block-1,Apaf-1 inh,SENP7 inh,SENP8 block-2,SENP1 FRET inh,SENP6 block,SENP8 conf,SENP6 conf,SENP7 conf,Casp3 select,Luc interf
COc1cccc(-c2csc(NC3OC(=O)c4c3ccc(OC)c4OC)n2)c1 (centres undefined),-13.4,-18.8,-4.9,14.7,1.3,-25.3,x,x,x,x,x
O=c1[nH]c(C(F)(F)F)nc2ccccc12,0.2,-111.9,-4.0,12.1,-0.9,-20.3,x,x,x,x,x
CCOc1ccc2nc(-c3ccccc3)[nH]c2c1,69.5*,5.0,88.7*,-276.8,1.1,87.8*,84.7*,82.4*,94.2*,85.4*,83.6*
COc1c(OC(C)=O)ccc(/C=C/c2ccc3cccc(OC)c3n2)c1[N+](=O)[O-],17.4,6.2,-1.1,12.5,0.0,28.8,x,x,x,x,x
CSCC[C@H](CO)NC(=O)[C@H]1O[C@@H](n2cnc3c(N)ncnc32)[C@H](O)[C@@H]1O,x,x,x,16.1,-0.1,x,x,x,x,x,x
O=c1cc(-c2ccccc2)[nH]c2nc3ccccc3n12,87.9*,11.4,97.7*,-307.1,-54.0,88.2*,1.6,64.0*,64.1*,72.1*,5.4
CCN(c1ccc(NC(=O)COC(=O)c2cccs2)cc1)C(C)C,41.6,21.1,63.5*,13.6,3.8,73.4*,68.3*,65.3*,90.5*,71.2*,69.8*
COc1ccc2nc(NC(=O)CSc3cn[nH]n3)sc2c1,11.0,10.4,6.8,-4.6,0.1,50.2*,31.0,27.5,65.1*,62.0*,59.5*
COc1ccc(C(=O)Nc2ccccc2C(=O)Nc2cc(C)ccn2)cc1,58.3*,17.8,37.1,-63.8,1.1,63.7*,3.5,6.4,15.7,-4.2,-1.9
COc1ccc(/C=C2\Oc3ccccc3C2=O)cc1,92.3*,7.0,97.1*,-472.9,0.3,92.7*,4.9,94.4*,101.0*,93.9*,87.9*
O=C(Nc1sc2c(c1C(=O)O)CCC2)c1ccccc1,94.1*,10.3,92.2*,-58.6,-0.2,88.1*,46.2,98.6*,102.8*,97.3*,85.2*
